{
  "source": "ChEMBL document CHEMBL4011629",
  "about": "“New Disubstituted Quindoline Derivatives Inhibiting Burkitt's Lymphoma Cell Proliferation by Impeding c-MYC Transcription” (J Med Chem, 2017)",
  "key": {"Homo sapiens [1]": {"organism": "Homo sapiens", "test": "Stabilization of c-Myc G-quadruplex DNA in human Raji cells assessed as downregulation of c-Myc mRNA level at 2 uM after 12 hrs by RT-PCR method relative to control", "type": "cell-based", "in_short": "(§1)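 RAJI, CCRF-CEM and U266B1 grown in RPMI 1640 with 10% fetal calf serum at 37 °C, plated at 1 × 10^6 cells/well overnight, then treated 12 h with 4, 2, 1 or 0.5 μM (DMSO control). RNA (2 μg) reverse-transcribed with oligo dT18/M-MLV; c-MYC, NM23-H2 and β-actin amplified by real-time PCR, checked on 1.5% agarose.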"}, "Raji [2]": {"system": "Raji", "test": "Cell cycle arrest in human Raji cells assessed as accumulation at G0/G1 phase after 24 hrs by propidium iodide staining based flow cytometry (reference value: 38.5%)", "type": "functional"}, "Raji [3]": {"system": "Raji", "test": "Antitumor activity against human Raji cells xenografted in NOD/SCID nude mouse assessed as reduction in tumor weight at 15 to 30 mg/kg, ip administered once daily for 2 weeks relative to control", "type": "functional, organism-based", "in_short": "(§2)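 NOD/SCID mice were implanted subcutaneously in the underarm with RAJI cells (5 × 10^6 per 100 μL of RPMI 1640 with 10% serum). Tumours reached […] after 1 week, and mice were then randomised. […] Tumour volume was recorded daily and tumour weight at the end.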"}, "Raji [4]": {"system": "Raji", "test": "Induction of apoptosis in human Raji cells assessed as early apoptotic cells at 0.5 uM after 48 hrs by Annexin V-FITC/propidium iodide staining based flow cytometry (reference value: 1.8%)", "type": "functional", "in_short": "(§3)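 RAJI cells exposed to compound or control medium for 12 or 48 h were washed in PBS and resuspended in binding buffer. They were stained with FITC annexin V and PI for 15 min in the dark, and fluorescence was measured by flow cytometry.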"}, "Homo sapiens [5]": {"organism": "Homo sapiens", "test": "Stabilization of c-Myc G-quadruplex DNA in human Raji cells assessed as downregulation of c-Myc protein level at 1 uM by Western blot method", "type": "cell-based", "conditions": "TDE = time-dependent effect", "in_short": "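Western blot of RAJI cells treated either with 1 μM for 6, 12, 24 and 48 h or with graded concentrations for 6 h. Lysed in 1% NP-40, 50 μg protein/lane on 3–12% SDS-PAGE, nitrocellulose, probed for c-MYC, NM23-H2, GAPDH loading control, HRP secondary with ECL; untreated control, three replicates.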"}, "Raji [6]": {"system": "Raji", "test": "Cell cycle arrest in human Raji cells assessed as accumulation at G0/G1 phase after 6 hrs by propidium iodide staining based flow cytometry (reference value: 38.5%)", "type": "functional"}, "[7]": {"test": "Inhibition of NM23-H2 binding to 5'-FAM labeled c-Myc Pu27 G-quadruplex DNA (unknown origin) at 10 uM preincubated for 1 hr followed by NM23-H2 addition by electrophoretic mobility shift assay relative to control", "in_short": "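Annealed labeled Pu27 (1.5 μM) preincubated 1 h at 25 °C with 10 μM ligand or 5% DMSO. Recombinant His-tagged NM23-H2 (0.5 μM, E. coli BL21, nickel-purified) then added for 1 h at 37 °C. Complexes resolved on 5% native polyacrylamide gel in 0.5× TBE at 4 °C. Inhibition taken as loss of complex band intensity versus no-compound band set at 100%. Run three times.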"}, "Raji [8]": {"system": "Raji", "test": "Cell cycle arrest in human Raji cells assessed as accumulation at G2/M phase after 12 hrs by propidium iodide staining based flow cytometry (reference value: 24.4%)", "type": "functional"}, "Raji [9]": {"system": "Raji", "test": "Effect on NM23-H2 protein expression in human Raji cells up to 4 uM up to 48 hrs by Western blot method", "type": "functional, cell-based", "in_short": "(§4)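 After compound exposure (12 h for cell-cycle and apoptosis markers), RAJI cells were lysed in 1% NP-40 buffer. Protein at 50 μg per lane was run on 3–12% SDS-PAGE and transferred to nitrocellulose. Blots were probed with primary antibodies (GAPDH as loading reference) and detected with an HRP secondary and enhanced chemiluminescence.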"}, "[10]": {"test": "Stabilization of c-Myc Pu27 G-quadruplex DNA (unknown origin) assessed as induction of parallel G-quadruplex formation in absence of K+ ions by CD spectroscopic analysis", "in_short": "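CD spectra: Pu27 at 5 μM in 10 mM Tris-HCl pH 7.4 without or with 100 mM KCl, annealed 95 °C 5 min, slow-cooled, kept at 4 °C overnight, with ligand. Scanned 230–400 in a 4 mm quartz cuvette, 1 nm bandwidth and step, 0.5 s/point; buffer baseline subtracted.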"}, "Raji [11]": {"system": "Raji", "test": "Induction of apoptosis in human Raji cells assessed as downregulation of Cyclin D1 expression after 12 hrs by Western blot method", "type": "functional, cell-based", "in_short": "as §4"}, "Raji [12]": {"system": "Raji", "test": "Induction of apoptosis in human Raji cells assessed as early apoptotic cells at 0.5 uM after 12 hrs by Annexin V-FITC/propidium iodide staining based flow cytometry (reference value: 2.3%)", "type": "functional", "in_short": "as §3"}, "Raji [13]": {"system": "Raji", "test": "Antitumor activity against human Raji cells xenografted in NOD/SCID nude mouse assessed as reduction in tumor volume at 15 mg/kg, ip administered once daily for 2 weeks relative to control", "type": "functional", "in_short": "as §2"}, "Raji [14]": {"system": "Raji", "test": "Cell cycle arrest in human Raji cells assessed as accumulation at G2/M phase after 6 hrs by propidium iodide staining based flow cytometry (reference value: 24.4%)", "type": "functional"}, "Raji [15]": {"system": "Raji", "test": "Induction of apoptosis in human Raji cells assessed as upregulation of cleaved caspase-9 expression up to 4 uM after 12 hrs by Western blot method", "type": "functional, cell-based", "in_short": "as §4"}, "Raji [16]": {"system": "Raji", "test": "Induction of apoptosis in human Raji cells assessed as late apoptotic cells at 1 uM after 48 hrs by Annexin V-FITC/propidium iodide staining based flow cytometry (reference value: 0.1%)", "type": "functional", "in_short": "as §3"}, "Raji [17]": {"system": "Raji", "test": "Induction of apoptosis in human Raji cells assessed as late apoptotic cells at 0.5 uM after 48 hrs by Annexin V-FITC/propidium iodide staining based flow cytometry (reference value: 0.1%)", "type": "functional", "in_short": "as §3"}, "[18]": {"test": "Inhibition of NM23-H2 binding to 5'-biotin labeled c-Myc Pu27 G-quadruplex DNA (unknown origin) […] by ELISA", "in_short": "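Biotin-Pu27 at 100 nM in 10 mM Tris-HCl pH 7.4 with 100 mM KCl was annealed and captured on streptavidin plates. Compound (serial halving from 50 μM in 3% BSA blocking buffer) was preincubated with 250 nM NM23-H2 for 1 h at 25 °C, then added to the DNA at 4 °C overnight. Bound protein was detected with anti-NM23-H2, an HRP secondary and TMB, read at A450; three replicates, DMSO control.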"}, "Mus musculus": {"system": "Mus musculus", "test": "Toxicity in NOD/SCID nude mouse xenografted with human Raji cells assessed as reduction in viscera weight at 15 to 30 mg/kg, ip administered once daily for 2 weeks measured every day during compound dosing", "type": "organism-based", "conditions": "in vivo, 336 h", "in_short": "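NOD/SCID mice implanted subcutaneously in the underarm with 5 × 10^6 RAJI cells in 100 μL RPMI 1640 with 10% serum; tumours grown about 1 week, then mice randomized. Body weight recorded daily; organ weights taken at end.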"}, "Homo sapiens [19]": {"organism": "Homo sapiens", "test": "Stabilization of c-Myc G-quadruplex DNA in human CCRF-CEM cells assessed as downregulation of c-Myc mRNA level at 2 uM after 12 hrs by RT-PCR method relative to control", "type": "cell-based", "in_short": "as §1"}},
  "note": "The source made the active and inactive calls. The calls are words filed in the database; no cut-off is given here.",
  "data": [
    {"smiles": "CN(C)CCCNc1c2ccccc2nc2c1oc1ccc(OCC3CCN(C)CC3)cc12", "values": [
      {"measurement": "Activity", "setting": "Homo sapiens [1]", "value": "> 80", "unit": "%"},
      {"measurement": "Activity", "setting": "Raji [2]", "value": 56.3, "unit": "%"},
      {"measurement": "Activity", "setting": "Raji [3]", "value": "Active"},
      {"measurement": "Activity", "setting": "Raji [4]", "value": 12.2, "unit": "%"},
      {"measurement": "Activity", "setting": "Homo sapiens [5]", "value": "Tde"},
      {"measurement": "Activity", "setting": "Raji [6]", "value": 50.2, "unit": "%"},
      {"measurement": "inhibition", "setting": "[7]", "value": "> 80", "unit": "%"},
      {"measurement": "Activity", "setting": "Raji [8]", "value": 29.3, "unit": "%"},
      {"measurement": "Activity", "setting": "Raji [9]", "value": "inactive"},
      {"measurement": "Activity", "setting": "[10]", "value": "Active"},
      {"measurement": "Activity", "setting": "Raji [11]", "value": "Dose-dependent effect"},
      {"measurement": "Activity", "setting": "Raji [12]", "value": 4.6, "unit": "%"},
      {"measurement": "T/C", "setting": "Raji [13]", "value": 33.3, "unit": "%"},
      {"measurement": "Activity", "setting": "Raji [14]", "value": 26.8, "unit": "%"},
      {"measurement": "Activity", "setting": "Raji [15]", "value": "Active"},
      {"measurement": "Activity", "setting": "Raji [16]", "value": 37, "unit": "%"},
      {"measurement": "Activity", "setting": "Raji [17]", "value": 0.7, "unit": "%"},
      {"measurement": "inhibition", "setting": "[18]", "value": "Dose-dependent effect"},
      {"measurement": "Activity", "setting": "Mus musculus", "value": "Non-Toxic"},
      {"measurement": "Activity", "setting": "Homo sapiens [19]", "value": "< 20", "unit": "%"}
    ]}
  ]
}
